For four compounds, Drug uptake and MIC results are on record in ChEMBL document CHEMBL4373642, “Fluoroquinolone-derived fluorescent probes for studies of bacterial penetration and efflux” (Medchemcomm, 2019).

A short description of data set [1]: Drug uptake in Escherichia coli AG102 incubated for 30 to 45 mins by Hoechst 33342 and Syto9 staining based confocal microscopy. In kind it is ADME. The gist of the method: (§1)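 Colonies from LB agar were grown overnight in CAMHB at 37 °C, diluted ~40-fold and grown to OD600 0.4–0.6. Cells were pelleted, washed in HBSS and incubated with probe (50–100 μM) in HBSS at 37 °C for 30–45 min. […] were stained with Hoechst 33342 (5 μg mL^-1) or Syto-9 (10 μM) for 20 min, and membranes with FM4-64FX (5 μg mL^-1) for 5 min on ice. Samples were mounted and imaged by confocal microscopy.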

The subject of data set [2] is Escherichia coli. The experiment in a line: Antibacterial activity against Escherichia coli MB4902 harbouring lpxC mutant assessed as reduction in bacterial growth incubated for 18 to 24 hrs by broth microdilution method. The class given is functional. The gist of the method: (§2)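 Broth microdilution in cation-adjusted Mueller Hinton broth. Overnight 37 °C cultures were diluted 50-fold and grown 1.5–3 h to mid-log, then seeded at 5×10^5 CFU mL^-1. Compounds were two-fold serially diluted, final range 0.0039–64 μg mL^-1, in duplicate. Plates were incubated at 37 °C for 18–24 h.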
A general note: In broth dilution the organism is exposed to a series of concentrations in liquid medium.

In data set [3] the test system is Escherichia coli. The experiment in a line: Antibacterial activity against Escherichia coli ATCC 25922 assessed as reduction in bacterial growth incubated for 18 to 24 hrs by broth microdilution method. In kind it is functional. The gist of the method: (§3)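 Bacteria grown overnight in cation-adjusted Mueller Hinton broth (CAMHB) at 37 °C, diluted 50-fold and grown 1.5–3 h to mid-log, then inoculated at 5×10^5 CFU mL^-1. Two-fold serial dilutions gave final 0.0039–64 μg mL^-1, plated in duplicate. Incubated 37 °C for 18–24 h.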

A further data set deals with Klebsiella pneumoniae. The experiment in a line: Antibacterial activity against Klebsiella pneumoniae ATCC 13883 assessed as reduction in bacterial growth incubated for 18 to 24 hrs by broth microdilution method. The class given is functional. The gist of the method: (§4)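 Bacteria grown overnight in cation-adjusted Mueller Hinton broth (CAMHB) at 37 °C, diluted 50-fold and grown 1.5–3 h to mid-log, then inoculated at 5×10^5 CFU mL^-1. Two-fold serial dilutions gave final 0.0039–64 μg mL^-1, plated in duplicate. Incubated 37 °C for 18–24 h. MIC was the lowest concentration with no visible growth (n ≥ 3).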

The test system of data set [4] is Pseudomonas aeruginosa. The experiment in a line: Antibacterial activity against Pseudomonas aeruginosa PAO750 PAO397 harbouring delta efflux pump mutant assessed as reduction in bacterial growth incubated for 18 to 24 hrs by broth microdilution method. In kind it is functional. The method, boiled down:
as §2

Data set [5] is described as follows: Drug uptake in Staphylococcus aureus incubated for 30 to 45 mins by Hoechst 33342 and Syto9 staining based confocal microscopy. In kind it is ADME. The gist of the method: as §1
The next data set deals with Enterococcus faecium. Put plainly: Antibacterial activity against Enterococcus faecium ATCC 35667 assessed as reduction in bacterial growth incubated for 18 to 24 hrs by broth microdilution method. The class given is functional. The method, boiled down:
as §4

Data set [6] deals with Pseudomonas aeruginosa. Put plainly: Antibacterial activity against Pseudomonas aeruginosa ATCC 27853 assessed as reduction in bacterial growth incubated for 18 to 24 hrs by broth microdilution method. In kind it is functional. The gist of the method:
as §3

In data set [7] the test system is Escherichia coli. Put plainly: Antibacterial activity against Escherichia coli MB5747 harbouring tolC mutant assessed as reduction in bacterial growth incubated for 18 to 24 hrs by broth microdilution method. In kind it is functional. The gist of the method:
as §2

The subject of data set [8] is Escherichia coli. Put plainly: Antibacterial activity against Escherichia coli MB5746 harbouring lpxC and tolC double mutant assessed as reduction in bacterial growth incubated for 18 to 24 hrs by broth microdilution method. The class given is functional. The method, boiled down: as §2
The next data set deals with Staphylococcus aureus. Put plainly: Antibacterial activity against Staphylococcus aureus ATCC 25923 assessed as reduction in bacterial growth incubated for 18 to 24 hrs by broth microdilution method. The class given is functional. The gist of the method:
as §4

The nature of data set [9]: Drug uptake in Escherichia coli AG102 incubated for 30 to 45 mins in presence of CCCP by Hoechst 33342 and Syto9 staining based confocal microscopy. In kind it is ADME. The gist of the method:
as §1

In the next data set the test system is Bacillus subtilis. The experiment in a line: Antibacterial activity against Bacillus subtilis ATCC 6051 assessed as reduction in bacterial growth incubated for 18 to 24 hrs by broth microdilution method. The class given is functional. The gist of the method: as §4
Another data set concerns Acinetobacter baumannii. Put plainly: Antibacterial activity against Acinetobacter baumannii ATCC 19606 assessed as reduction in bacterial growth incubated for 18 to 24 hrs by broth microdilution method. The class given is functional. Conditions: ATCC 19606 = CIP 70.34 = JCM 6841; call rule not given here. The gist of the method: as §4

In brackets after ≈: the same amount, converted by molar mass.

In general, MIC refers to the lowest concentration that inhibits growth of the organism. With `O=C(O)c1cn(C2CC2)c2cc(N3CCN(CCCn4cc(CNc5ccc([N+](=O)[O-])c6nonc56)nn4)CC3)c(F)cc2c1=O`, the Drug uptake entry is “Not Active” in [1], “Active” in data set [5] and “Active” in data set [9]. Also, the MIC is 1 to 4 µg/mL (≈ 1.58 to 6.32 µM) in the data set with Escherichia coli [2]; 8 µg/mL (≈ 12.6 µM) in the data set with Escherichia coli [3]; 8 to 16 µg/mL (≈ 12.6 to 25.3 µM) with Klebsiella pneumoniae; 4 µg/mL (≈ 6.32 µM) in the data set with Pseudomonas aeruginosa [4]; 32 µg/mL (≈ 50.6 µM) in the data set on Enterococcus faecium; 32 to 64 µg/mL (≈ 50.6 to 101 µM) in the data set with Pseudomonas aeruginosa [6]. The MIC in the data set on Escherichia coli [7] was 0.125 to 0.25 µg/mL (≈ 0.198 to 0.395 µM); with Escherichia coli [8], 0.06 to 0.125 µg/mL (≈ 0.0948 to 0.198 µM); with Staphylococcus aureus, 32 to 64 µg/mL (≈ 50.6 to 101 µM); in the data set on Bacillus subtilis, 8 µg/mL (≈ 12.6 µM); in the data set with Acinetobacter baumannii, 32 to 64 µg/mL (≈ 50.6 to 101 µM).

On to `CN(C)c1ccc2c(CC(=O)NCc3cn(CCCN4CCN(c5cc6c(cc5F)c(=O)c(C(=O)O)cn6C5CC5)CC4)nn3)cc(=O)oc2c1`, for which the Drug uptake result in [1] and in [5] was “Active” each time. In addition, the MIC was 2 µg/mL (≈ 2.86 µM) with Escherichia coli [2]; 2 µg/mL (≈ 2.86 µM) in the data set on Escherichia coli [3]; 4 to 32 µg/mL (≈ 5.72 to 45.8 µM) in the data set with Klebsiella pneumoniae; 2 to 8 µg/mL (≈ 2.86 to 11.4 µM) with Pseudomonas aeruginosa [4]; 32 to 64 µg/mL (≈ 45.8 to 91.6 µM) with Enterococcus faecium; 32 to 64 µg/mL (≈ 45.8 to 91.6 µM) with Pseudomonas aeruginosa [6]. Also, the MIC is 0.5 to 1 µg/mL (≈ 0.716 to 1.43 µM) in the data set on Escherichia coli [7]; 0.5 to 1 µg/mL (≈ 0.716 to 1.43 µM) with Escherichia coli [8]; 16 µg/mL (≈ 22.9 µM) in the data set with Staphylococcus aureus; 4 µg/mL (≈ 5.72 µM) in the data set on Bacillus subtilis; 32 µg/mL (≈ 45.8 µM) with Acinetobacter baumannii.

For the compound `O=C(O)c1cn(C2CC2)c2cc(N3CCNCC3)c(F)cc2c1=O` [CIPROFLOXACIN], the MIC with Klebsiella pneumoniae fell in the range of 0.015 to 0.06 µg/mL (≈ 0.0453 to 0.181 µM); with Enterococcus faecium, 1 to 8 µg/mL (≈ 3.02 to 24.1 µM); in the data set with Staphylococcus aureus, 0.125 to 0.5 µg/mL (≈ 0.377 to 1.51 µM); with Bacillus subtilis it was 0.06 to 0.313 µg/mL (≈ 0.181 to 0.945 µM); in the data set on Acinetobacter baumannii, 0.5 to 1 µg/mL (≈ 1.51 to 3.02 µM).

With `[N-]=[N+]=NCCCN1CCN(c2cc3c(cc2F)c(=O)c(C(=O)O)cn3C2CC2)CC1`, the MIC in the data set on Escherichia coli [2] is 0.25 to 1 µg/mL (≈ 0.603 to 2.41 µM); in the data set on Escherichia coli [3], 0.06 to 0.25 µg/mL (≈ 0.145 to 0.603 µM); in the data set on Klebsiella pneumoniae it was 0.125 to 0.25 µg/mL (≈ 0.302 to 0.603 µM); in the data set on Pseudomonas aeruginosa [4], 32 to 64 µg/mL (≈ 77.2 to 154 µM); in the data set on Enterococcus faecium, 16 to 64 µg/mL (≈ 38.6 to 154 µM); with Pseudomonas aeruginosa [6], 8 to 64 µg/mL (≈ 19.3 to 154 µM). The MIC was 0.25 to 1 µg/mL (≈ 0.603 to 2.41 µM) in the data set with Escherichia coli [7]; 0.25 to 1 µg/mL (≈ 0.603 to 2.41 µM) with Escherichia coli [8]; 0.25 µg/mL (≈ 0.603 µM) with Staphylococcus aureus; 0.06 to 0.25 µg/mL (≈ 0.145 to 0.603 µM) with Bacillus subtilis; 0.25 to 0.5 µg/mL (≈ 0.603 to 1.21 µM) in the data set on Acinetobacter baumannii.
